WT yeast gro inh: growth inhibition of WT yeast, mitochondrial fusion screen; mitochondrial fusion phenotypic screen, WT strain; inhibition, % at 10 µM; actives 2.1% (n = 190,000); in the data active means inhibition above about 58%; tested in S. cerevisiae
NR3A LBD binder: NR3A (human) ligand-binding domain modulation. NR3A LBD differential scanning fluorimetry, Tm shift; 0% = protein alone, 100% = glycine-bound protein. Tm shift relative to glycine control, % at 25 µM. actives 2.5% (n = 340,000);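 active means melting temperature shift of at least 10% of the positive control shift, at one fixed dose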
Tb MetRS inh: blocks T. brucei methionyl-tRNA synthetase activity | AID 624268 | purified T. brucei MetRS, ATP depletion, Kinase-Glo luminescence | inhibition, % at 11.9 µM | actives 0.4% (n = 360,000);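 active means inhibition above a per-plate cutoff of the control wells' mean inhibition plus 3 SD, cut at about 5.5% in these data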;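 further: 0% = DMSO wells median and 100% = median of wells with control inhibitor compound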
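assay system = parasite MetRS enzyme | timing = 15 min preincubation, 2 h reaction, all 25 °C | evaluation = percent inhibition relative to median high and low control wells | medium = HEPES buffer containing pyrophosphatase, BSA, spermine, DTT | compound = single dose, 11.9 µM final nominal, 0.9% final DMSO | detection = Kinase-Glo luminescence, ATP depletion format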
CHOP inhibitor: CHOP inhibition in unfolded protein response. CHO-K1 CHOP-promoter luciferase, tunicamycin-induced, 15-18 h. inhibition, % at 10 µM. AID 2732. actives 3.8% (n = 220,000);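 active means compounds that reduced the stress-induced luciferase reporter signal by more than about 70% of percent inhibition, limit read from the data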;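 further: 0% = tunicamycin plus vehicle and 100% = wells without tunicamycin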
MPTP block: permeability transition pore inhibition | isolated mouse mitochondria, Ca2+ swelling absorbance, 30 min | inhibition, % at 10 µM | actives 1.4% (n = 360,000);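 active means inhibition of 50% or more, scaled per plate between neutral and stimulator controls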;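 further: 0% = DMSO wells given calcium and 100% = 1 mM EGTA wells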
EBV gp42 inh: EBV gp42 inhibition. Q1HVG2. Fluorescence polarization binding assay, mP read-out. inhibition, % (tested at 21.74 µM). actives 0.42% (n = 220,000); in the data active means inhibition above about 50%
Target sequence (Q1HVG2 whole entry, looked up): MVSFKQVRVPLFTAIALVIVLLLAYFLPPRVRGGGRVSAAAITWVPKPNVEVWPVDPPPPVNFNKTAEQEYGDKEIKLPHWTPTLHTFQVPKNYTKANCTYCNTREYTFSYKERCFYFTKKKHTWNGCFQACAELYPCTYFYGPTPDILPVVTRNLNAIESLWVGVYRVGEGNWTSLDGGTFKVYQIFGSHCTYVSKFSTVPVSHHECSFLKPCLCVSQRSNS
CHOP inh conf: confirmation of CHOP induction inhibitors; shares compounds with CHOP inhibitor; inhibition, % at 10 µM; CHO-CHOP promoter luciferase reporter, tunicamycin-induced, luminescence; actives 45% (n = 2,100);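 active means mean of three repeat readings of reporter signal inhibition above a set limit, cut at about 70% in these data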;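 further: 0% = tunicamycin plus vehicle and 100% = wells lacking tunicamycin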
* marks the source's active call; other numbers are inactive results. An excerpt weighted towards active compounds, which were near 6.4% of everything screened.

`CCOC(=O)c1c(C)n(C)c2ccc(OC(C)=O)cc12` gave WT yeast gro inh -15.7, NR3A LBD binder 1.0, Tb MetRS inh -0.9, CHOP inhibitor 1.2, MPTP block -1.3 and EBV gp42 inh -10.1.
`CCCCCCn1c(=O)c(C(=O)N/N=C/c2cccc(F)c2)c(O)c2ccccc21` gave WT yeast gro inh -22.3, NR3A LBD binder -1.4, Tb MetRS inh -0.9, CHOP inhibitor 105.1*, MPTP block 14.5, EBV gp42 inh -25.1 and CHOP inh conf 99.7*.
O=[N+]([O-])c1ccc(S(=O)(=O)CC(CN2CCCCC2)N2CCCCC2)cc1 (stereo not given) was read as WT yeast gro inh 2.9, NR3A LBD binder -0.9, Tb MetRS inh 0.1, CHOP inhibitor 105.1*, MPTP block -0.2, EBV gp42 inh -18.9 and CHOP inh conf 95.3*.
Screening O=C(Cc1ccc(S(=O)(=O)N2CCOCC2)s1)Nc1ccccc1N1CCCC1 returned NR3A LBD binder -2.2, Tb MetRS inh -0.5 and MPTP block 0.7.
For O=C(O)c1ccc(CSc2nnc(COc3ccccc3)o2)cc1 the results were WT yeast gro inh -1.1, NR3A LBD binder 0.6, Tb MetRS inh 0.1, CHOP inhibitor 15.4, MPTP block -0.7 and EBV gp42 inh -6.4.
COc1ccc(OC)c(NC(=O)COC(=O)c2ccc(-n3cnnn3)cc2)c1 was read as WT yeast gro inh -12.5, NR3A LBD binder -3.3, Tb MetRS inh -0.2, CHOP inhibitor 17.5, MPTP block 0.4 and EBV gp42 inh -14.4.
C/C(CCc1oc2ccc(Br)cc2c1-c1ccc(C)o1)=N/O was read as WT yeast gro inh 53.2, NR3A LBD binder -11.7, Tb MetRS inh -0.5, CHOP inhibitor 97.3*, MPTP block 4.4, EBV gp42 inh 0.9 and CHOP inh conf 38.6.
For Cc1ccc2nc(Nc3ccc4[nH]c(=O)[nH]c4c3)c(-n3nc(C)cc3C)nc2c1 the results were WT yeast gro inh 22.0, NR3A LBD binder -12.0, Tb MetRS inh -0.2, CHOP inhibitor 104.1*, MPTP block 6.7, EBV gp42 inh -7.9 and CHOP inh conf 114.4*.
Cc1ccc(Sc2nc(-c3ccccc3)nnc2C(F)(F)F)cc1 was read as WT yeast gro inh 5.5, NR3A LBD binder 4.1, Tb MetRS inh -0.1, CHOP inhibitor 107.3*, MPTP block -1.2, EBV gp42 inh -14.2 and CHOP inh conf -50.3.
CCOc1ccc(CCNC(=O)COC(=O)c2cccs2)cc1OCC was read as NR3A LBD binder 0.8, Tb MetRS inh -0.6 and MPTP block 0.0.
For CCOC(=O)N/N=C/c1cn(Cc2ccc(Cl)cc2)c2ccccc12 the results were WT yeast gro inh 11.3, NR3A LBD binder -4.4, Tb MetRS inh -1.4, CHOP inhibitor 53.2, MPTP block 3.3 and EBV gp42 inh -8.1.
`O=C(CCCc1nc(-c2ccccc2)no1)Nc1cccnc1` gave WT yeast gro inh -5.3, NR3A LBD binder 2.1, Tb MetRS inh -0.1, CHOP inhibitor 4.3, MPTP block 1.1 and EBV gp42 inh -30.2.
For CCOC(=O)c1c(NC(=O)C(=O)N/N=C/c2ccc(OCC)cc2)sc2c1CCCCC2 the results were WT yeast gro inh -7.6, NR3A LBD binder -0.7, Tb MetRS inh -0.5, CHOP inhibitor 14.9, MPTP block 1.6 and EBV gp42 inh -11.0.
For Cc1ccc(Nc2nc(N)c([N+](=O)[O-])c(N3CCC(C)CC3)n2)cc1C the results were WT yeast gro inh 95.2*, NR3A LBD binder -7.1, Tb MetRS inh -0.7, CHOP inhibitor 101.3*, MPTP block 6.6, EBV gp42 inh 20.3 and CHOP inh conf 102.1*.
COCc1cc(C)nc(SCC(=O)Oc2ccc(Cl)cc2)c1C#N was read as WT yeast gro inh 15.1, NR3A LBD binder 0.2, Tb MetRS inh 0.1, CHOP inhibitor -13.5, MPTP block -0.5 and EBV gp42 inh 8.8.
For CCOC(=O)N=Nc1c2ccccc2c2nc3no[nH]c3nc12 the results were WT yeast gro inh 95.8*, NR3A LBD binder 24.6*, Tb MetRS inh -0.4, CHOP inhibitor 104.5*, MPTP block 0.2, EBV gp42 inh -14.4 and CHOP inh conf 112.0*.
For COC(=O)c1[nH]c2ccc(C)cc2c1NC(=O)Nc1ccc(OC)cc1 the results were WT yeast gro inh -11.9, NR3A LBD binder -5.6, Tb MetRS inh -1.2, CHOP inhibitor 101.0*, MPTP block 3.3, EBV gp42 inh -1.7 and CHOP inh conf 36.7.
For COc1ccc(C(C(=O)NC2CCCCC2)N(C(=O)CCl)c2cccc(Cl)c2)cc1 (stereo not given) the results were WT yeast gro inh -24.2, NR3A LBD binder -3.0, Tb MetRS inh -1.6, CHOP inhibitor 105.8*, MPTP block -0.4, EBV gp42 inh -11.0 and CHOP inh conf 104.3*.
Screening COC(=O)c1ccc(C(=O)Nc2ccc3nc(-c4cccnc4)[nH]c3c2)cc1 returned WT yeast gro inh -7.1, NR3A LBD binder 3.9, Tb MetRS inh 0.1, CHOP inhibitor -28.8, MPTP block -1.0 and EBV gp42 inh -0.3.
Screening Cn1c(=O)c2ncn(CC(=O)Nc3nc(-c4ccc(Cl)cc4)cs3)c2n(C)c1=O returned WT yeast gro inh -2.4, NR3A LBD binder -0.7, Tb MetRS inh -0.8, CHOP inhibitor 99.6*, MPTP block -0.1, EBV gp42 inh -6.6 and CHOP inh conf 60.9.
Cc1ccc(C(C)C)cc1OCC(=O)Nc1nnc(C2CC2)s1 was read as NR3A LBD binder 0.6, Tb MetRS inh -0.2 and MPTP block 1.6.
Screening O=C(Cn1c(C(F)(F)F)nc2ccccc21)N=Nc1c(O)[nH]c2ccc(Br)cc12 returned WT yeast gro inh -41.4, NR3A LBD binder 10.3*, Tb MetRS inh 0.1, CHOP inhibitor 105.5*, MPTP block 20.8, EBV gp42 inh -2.9 and CHOP inh conf 115.5*.
For CCc1ccc(/C=C2/C(=O)NC(=O)N2C(C)=O)cc1 the results were NR3A LBD binder 1.4, Tb MetRS inh -1.7 and MPTP block 0.0.
COc1cccc(CN2CCCC(C(=O)c3ccc4c(c3)OCO4)C2)c1OC (stereo not given) was read as WT yeast gro inh 18.9, NR3A LBD binder -1.9, Tb MetRS inh -0.3, CHOP inhibitor 8.1, MPTP block 2.2 and EBV gp42 inh -17.8.
`Cc1cc(C)cc(-n2c(N)c(C(=O)Nc3c(C)n(C)n(-c4ccccc4)c3=O)c3nc4ccccc4nc32)c1` gave WT yeast gro inh 2.2, NR3A LBD binder -7.1, Tb MetRS inh 0.5, CHOP inhibitor 104.9*, MPTP block -0.6, EBV gp42 inh 11.5 and CHOP inh conf 38.7.
For Fc1ccc(/C=N/NC(=S)NCCc2ccccc2)cc1F the results were NR3A LBD binder -0.8, Tb MetRS inh -0.8 and MPTP block 3.6.
COc1ccc(C(=O)/C=C/C(=O)N(CC(=O)NC2CCCCC2)Cc2cccs2)c(O)c1 was read as WT yeast gro inh 64.9*, NR3A LBD binder 0.3, Tb MetRS inh -0.2, CHOP inhibitor 107.7*, MPTP block -6.9, EBV gp42 inh 0.9 and CHOP inh conf 118.9*.
`O=C(CCC(=O)Nc1ccc(F)cc1)N/N=C/c1ccccc1` gave NR3A LBD binder -0.2, Tb MetRS inh 0.5 and MPTP block -1.0.
